In paper PMC11403393 (RSC Advances, 2024):

Molecular target: α-glucosidase (Saccharomyces cerevisiae, UniProt P53341)
Test: Kinetic study of α-glucosidase inhibition
Assay type: biochemical
In short: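 Yeast α-glucosidase (0.02 U per well) in 50 mM sodium phosphate, pH 7.0, preincubated with test compound (1.50, 4.00, 8.00 μM, or none) at 37 °C for 15 min. p-Nitrophenyl α-D-glucopyranoside added at 0.1, 0.2, 0.4 or 0.8 mM. A400 followed continuously for 30 min, in triplicate. Analysed by Lineweaver–Burk plot, replot of its slopes against inhibitor concentration, and Dixon plot.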

α-glucosidase, sequence (P53341 whole entry): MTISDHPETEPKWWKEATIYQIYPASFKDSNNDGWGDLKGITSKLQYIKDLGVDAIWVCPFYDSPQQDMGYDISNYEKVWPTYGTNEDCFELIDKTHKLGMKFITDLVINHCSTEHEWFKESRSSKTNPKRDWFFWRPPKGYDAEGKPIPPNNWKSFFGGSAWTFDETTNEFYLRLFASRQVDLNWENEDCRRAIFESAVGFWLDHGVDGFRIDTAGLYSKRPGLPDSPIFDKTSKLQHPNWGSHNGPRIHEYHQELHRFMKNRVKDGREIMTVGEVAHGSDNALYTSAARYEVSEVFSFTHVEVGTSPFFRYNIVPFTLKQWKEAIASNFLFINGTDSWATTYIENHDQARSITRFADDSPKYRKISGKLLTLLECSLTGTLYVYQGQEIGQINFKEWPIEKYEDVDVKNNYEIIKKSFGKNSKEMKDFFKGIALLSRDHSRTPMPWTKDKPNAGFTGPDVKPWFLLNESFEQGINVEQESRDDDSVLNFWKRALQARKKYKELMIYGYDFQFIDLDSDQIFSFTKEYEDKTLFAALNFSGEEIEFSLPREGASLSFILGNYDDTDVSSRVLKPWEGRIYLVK

O=C(Nc1cccc(Cl)c1)Nc1ccccc1N=Cc1cc(Cl)ccc1O [Compound 5h, 1-(2-{[(5-Chloro-2-hydroxybenzylidene)amino]}phenyl)-3-(3-chlorophenyl)urea]
Effect on Km of the enzyme: increases Km
Effect on Vmax of the enzyme: remains constant
Mode (type) of inhibition: competitive mode of inhibition
